The results in this text go back to ChEMBL document CHEMBL4513216, “Probing the Open Global Health Chemical Diversity Library for Multistage-Active Starting Points for Next-Generation Antimalarials” (ACS Infect Dis, 2020).

The structures appear in SMILES notation.

A short description of this data set: Toxicity liver stage against HepG2, at 10uM. The data set is classed as cell-based. Also on record: test concentration 10 uM, cell line HepG2-A16-CD81EGFP. The settings on record: human, HepG2-A16-CD81EGFP cells; read-out: INHIBITION
In outline:
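Uninfected HepG2-A16-CD81EGFP cells, 3 × 10^3 per well, 1536-well, plated on prespotted compound at 10 μM final, parasite-free screening media added to match infected plates; puromycin 10 μM positive, DMSO 0.5% negative; run in parallel with 48 h PbLuc assay at 37 °C, 5% CO2; viability by CellTiter-Glo luminescence, normalized to controls.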
As to `Cn1ccc2ccc(C(=O)N3CC[C@@]4(O)CCCC[C@H]4C3)cc21`, the cytotoxicity at 10 µM was -46.6%. To `Cn1cc(C2SCC(=O)Nc3c2cnn3C(C)(C)C)cn1` (stereo unspecified) belongs -6.24%. On to `CCSc1ccccc1C(=O)NCCn1nc(C(F)(F)F)n(C)c1=O`, for which the cytotoxicity at 10 µM is 6.83%. For `O=C(CN1CCC(c2nnc(C(F)(F)F)o2)CC1)Nc1cccc(Cl)c1`, the cytotoxicity at 10 µM is -1.53%.

As for `Cc1nc(CO[C@@H]2CN(Cc3ccco3)[C@@H]3COC[C@@H]32)cs1`, the cytotoxicity at 10 µM was found to be 5.66%.

In the case of `Cc1nc([C@H]2C[C@@H]3CCN(C(=O)c4ccnnc4)C[C@H]3O2)sc1C`, the cytotoxicity at 10 µM is 1.01%. In the case of `CN1CCCN(Cn2nc(-c3ccccc3F)ccc2=O)CC1`, the cytotoxicity at 10 µM is 9.77%. As for `CCOC(=O)CSc1ccc(-c2nc(C)no2)cn1`, the figure is -15.2%. To `Cc1noc(C2CCN(c3oc(C)nc3C#N)CC2)n1` belongs -6.32%; to `CCOC1Sc2nnc(C)n2N=C1c1ccc(Br)cc1` (stereo unspecified), -2.92%. To `Cc1c(Cn2cc(Cl)c(N)n2)cnn1C` belongs -5.18%.

As for `Cc1sc(Oc2ccccc2Cl)nc1C(=O)O`, the cytotoxicity at 10 µM stood at 1.95%. As to `CC1(c2ncc(CN3CCOCC3)cn2)CCCCO1` (stereo unspecified), the cytotoxicity at 10 µM worked out at 6.08%. To `Cc1cc(-c2cc(N)c(=O)n(CC(=O)NC3CCCC3)n2)c(C)o1` belongs 4.39%; to `CN(C)Cc1cnc(C2CCN(C(=O)c3ccc(F)cc3)C2)[nH]1` (stereo unspecified), -1.92%. To `Nc1cc(-c2c[nH]nc2C2CCCN2CCCc2ccccc2)ccn1` (stereo unspecified) belongs 3.75%; to `CC(=O)OCc1ccc(CN2CCCCCC2c2cc(C)no2)o1` (stereo unspecified), -13.1%.

On to `O=C(C1CCCC1)N1CCCC(c2nc(O)cc(-c3ccncc3)n2)C1` (stereo unspecified), for which the cytotoxicity at 10 µM was -16.9%. To `Cc1cc(C)n(CC2CCCN2Cc2ccc(F)cc2C#N)n1` (stereo unspecified) belongs 7.77%. On to `CCN(CC(O)c1ccc(C)cc1)C(=O)NC(C)C` (stereo unspecified), for which the cytotoxicity at 10 µM was -7.74%.

As for `Cc1ccc(Br)cc1NC(=O)NC1CCC2(C1)OCCO2` (stereo unspecified), the cytotoxicity at 10 µM is 15.6%. To `COc1ccncc1NC(=O)C1(c2ccc(F)cc2)CCC1` belongs 1.52%; to `CCC(CNC(=O)c1cccc(S(=O)(=O)NC)c1)N1CCCC1` (stereo unspecified), -4.18%; to `Cc1ccccc1C(NC(=O)CCCS(C)(=O)=O)C(C)(C)C` (stereo unspecified), -9.4%. `COc1ccc(CNC2CCC(O)CC2)cc1OCCCC#N` (stereo unspecified): the cytotoxicity at 10 µM was -2.56%. As for `Cc1nnc(NCC(c2ccco2)N2CCCCC2)c(C#N)c1C` (stereo unspecified), the figure is -5.23%; as for `Cc1ncc2c(n1)CN(Cc1cn3ccsc3n1)CC2`, -9.06%. To `N#CCCN(CCC#N)C(=O)c1ccc(COc2ccccc2C#N)o1` belongs -16.6%; to `Cc1nn(CCO)c(C)c1CNC1CCCCc2ccccc21` (stereo unspecified), -2.42%. To `O=C(O)c1csc(S(=O)(=O)Nc2c(F)cccc2-n2cccn2)c1` belongs -7.32%.

With `N#Cc1cccc(CNC(=O)NC2CCN(CC(F)F)CC2)c1`, the cytotoxicity at 10 µM worked out at 4.16%. Take `O=C(c1ccoc1)N1CCN(Cc2ccccc2F)CC1`: the cytotoxicity at 10 µM was -13.2%. As for `Cc1n[nH]c(C2CN(C(=O)c3ccc4c(c3)COC4)CCO2)n1` (stereo unspecified), the figure is 17.4%. As for `Cc1cccc(-c2noc(CN3CCc4c(ncn4C4CC4)C3)n2)c1`, the figure is 4.95%; as for `CN1CCC(N(C)C(=O)CCc2ccc(F)c(F)c2)C1=O` (stereo unspecified), -17.7%. As for `CN(Cc1nccn1C)S(=O)(=O)Cc1cccc(C#N)c1`, the figure is 4.16%; as for `CCN1CCN(S(=O)(=O)c2cn(C(C)C)cn2)c2ccccc21`, -4.3%; as for `CN(C)S(=O)(=O)c1ccc(CSCC(=O)NC(C)(C)C)o1`, -1.82%. Turning to `Cc1ccc(C(NCC(=O)N2CCNC(=O)C2)C(F)(F)F)cc1` (stereo unspecified), the cytotoxicity at 10 µM was -8.3%. To `COc1ccc(NC(C)c2nnnn2-c2ccccc2)cn1` (stereo unspecified) belongs 3.99%; to `CCC1c2ccccc2CCN1CCNS(C)(=O)=O` (stereo unspecified), 5.56%; to `COCCOCCNc1cncc(Br)c1`, -1.33%. As for `Cn1cc(C(=O)O)c(-c2ccc(F)cc2F)n1`, the figure is -4.03%.

As for `Cc1cc(C(=O)Nc2ccn(CCCN3CCCC3)n2)c(C)o1`, the cytotoxicity at 10 µM was -7.12%. To `COc1ccccc1CNC(=O)C1=NN(c2ccc(C)cc2)C(=O)CN1` belongs 25.1%. As for `C[S+]([O-])CCCNC(=O)c1cc(Br)c2c(c1)OCCO2` (stereo unspecified), the figure is 16.9%.

Consider `Cc1cc(C(=O)N2CCCC(n3ccnc3C)C2)c(C)s1` (stereo unspecified), for which the cytotoxicity at 10 µM is -16%. In the case of `CS(=O)(=O)NCc1nnc2n1CCN(Cc1nccs1)C2`, the cytotoxicity at 10 µM is -75.7%. To `CC(C)N1CCO[C@H]2CN(C(=O)c3ccc(N(C)C)cc3)C[C@H]21` belongs 3.19%; to `CCc1c(C(=O)N2CCC3(CC(=O)NC3=O)C2)csc1C` (stereo unspecified), 1.62%; to `CN(C)C(=O)c1cn2cc(-c3cccc(Cl)c3)n(CC3CC3)c(=O)c2n1`, -1.62%. With `Cc1cccc(CN2CCN(C(=O)c3cc(Cl)c[nH]c3=O)CC2)c1`, the cytotoxicity at 10 µM was found to be 1.47%. To `NC(=O)N1CCCC(C(=O)N2CCc3c(nc(CC4CC4)[nH]c3=O)C2)C1` (stereo unspecified) belongs -13.8%. To `C=C(C)COc1ccccc1C(=O)N1CCC2(CC1)CN(C)CCN2C` belongs -50.2%; to `Cc1n[nH]c(C)c1CCNC(=O)Nc1ccc2c(c1)COC2`, -20.4%; to `CC(=O)N1C[C@H](NS(=O)(=O)Cc2cccc(Cl)c2)[C@@H](C(C)C)C1`, -1.73%. To `Cc1cccnc1N1CCN(C(=O)C(C)n2ccnc2C(C)C)CC1` (stereo unspecified) belongs -10.3%.

With `CCc1cnc(N)nc1NC(C)c1cnn(C)c1` (stereo unspecified), the cytotoxicity at 10 µM was -0.333%. To `Cc1ocnc1C(=O)N1CCN(Cc2ccccc2)[C@@H]2CS(=O)(=O)C[C@@H]21` belongs -1.26%; to `Cc1nc(CN(C)C(=O)c2cc(C)sc2NC(=O)C(C)(C)C)no1`, 3.81%; to `O=C(Cc1ccncc1)N(CCO)CCSc1ccc(Cl)cc1`, 2.59%. To `O=C(c1ccccc1C(F)(F)F)N1CC[C@@H](N2CCC(O)CC2)[C@H](O)C1` belongs -2.49%. To `Cc1ccc(C(=O)N2C[C@@H](NS(C)(=O)=O)[C@H](C(C)C)C2)cc1O` belongs -2.62%.

As to `CCCn1ncc(C(=O)N(Cc2cccnc2)C[C@@H]2CCC(=O)N2)c1C`, the cytotoxicity at 10 µM worked out at 7.69%. To `COCCN(C)C(C(=O)O)c1cc(Cl)ccc1OC` (stereo unspecified) belongs -6.92%; to `CCOc1ccccc1-n1c(-c2cn(CC)nc2C)n[nH]c1=O`, 2.81%. As for `Cc1cccc2c1nc(COCC(=O)O)n2-c1ccsc1`, the figure is -0.793%; as for `CCCn1ccnc1CN1C[C@@H](CN2CCCCC2)[C@@H](CO)C1`, 0.945%; as for `Cc1cc(NC(=O)CNCc2csc(-c3ncccn3)n2)ccc1Cl`, -7.21%. To `O=C(CCCn1ccnc1)N1CCC2(CC1)[C@H](O)C[C@@H]2OCCO` belongs 3.31%. In the case of `O=C1N(Cc2cccc(F)c2F)CCCC1(O)CN1CCCOCC1` (stereo unspecified), the cytotoxicity at 10 µM amounted to 18.3%. Take `Cc1ccc(NC2CCN(C(=O)c3ccc4c(c3)CCC4)CC2)nn1`: the cytotoxicity at 10 µM is -8.19%. As for `Cc1cc(C)c(CNC(=O)N(C)Cc2cccc(F)c2)c(=O)[nH]1`, the figure is -1.62%. For `c1ccc(-c2nc(CN3CCOC(Cn4cncn4)C3)cs2)cc1` (stereo unspecified), the cytotoxicity at 10 µM was -4.33%. As for `CC(C)(C)c1n[nH]c(C2CN(C(=O)CCc3ccco3)CCO2)n1` (stereo unspecified), the figure is -8.24%; as for `c1ccc(-c2nc(CN3CCCC3Cn3cncn3)no2)cc1` (stereo unspecified), -7.22%; as for `CC(=O)NCc1ccc(C(=O)NC2CCc3nc(C)cn3C2)o1` (stereo unspecified), -3.81%.

Regarding `Cc1nccn1C1CCCN(C(=O)c2ccnc(-n3ccnc3)c2)C1` (stereo unspecified), the cytotoxicity at 10 µM is 0.998%.

In the case of `COCCN1CCC(CNCc2c[nH]nc2C(C)(C)C)CC1`, the cytotoxicity at 10 µM is -17%.

With `COC(=O)c1ccc(N2CCN(CCC#N)C(C)C2)cc1` (stereo unspecified), the cytotoxicity at 10 µM is -11.3%. As for `COc1c(CNCCNC(=O)Cc2ccc(F)cc2)c(C)nn1C`, the figure is -3.09%; as for `CC(C)CCCNC(=O)Nc1ccc(F)c(C(N)=O)c1`, -2.73%; as for `COCCc1noc(CN2CCCCC2Cn2nc(C)cc2C)n1` (stereo unspecified), 0.962%. In the case of `NCCc1cc(N2CCOCC2)nc(NC2CC2)n1`, the cytotoxicity at 10 µM came out at 0.881%. As for `Cc1cc(N2CCN(Cc3cn(C)nc3C)CC2)cc(C2CCNC2)n1` (stereo unspecified), the figure is 0.39%; as for `OCCN(Cc1ccncc1)CC1(c2ccc(Cl)cc2)CCCC1`, 13.8%. To `CN1CC[C@H]2OCC[C@@H](C(=O)NCc3ccco3)[C@@H]2C1` belongs -78%.

Turning to `CNC(=O)[C@H]1C[C@@H]2CCN(CCc3ccccc3)C[C@@H]2O1`, the cytotoxicity at 10 µM was -81.7%.

Turning to `CN1CC(=O)N(c2cccc(F)c2)CC12CCN(Cc1cnn(C)c1)C2` (stereo unspecified), the cytotoxicity at 10 µM was -5.87%. As for `c1ccc(OC[C@]23COC[C@H]2CN(Cc2ccoc2)C3)nc1`, the figure is -8.63%. As for `Cc1nc(CN2CC3(CCN(c4ncccn4)C3)CC2=O)cs1` (stereo unspecified), the figure is 5.31%; as for `COCCO[C@H]1CCN(C(=O)c2ccno2)[C@H]1Cc1ccncc1`, -78.1%; as for `O=S(=O)(NCC1COCc2c(-c3ccncc3)nnn2C1)C1CC1` (stereo unspecified), -80.9%.

As for `CCOc1ncccc1Cn1cc2[nH]cccc-2c1=O`, the cytotoxicity at 10 µM was 1.93%. To `Cc1cccc(C(=O)N2C[C@@H]3CC[C@H]2CN(S(=O)(=O)N(C)C)C3)n1` belongs 7.4%; to `O=C1C[C@@H]2CC[C@H](CN1)N2C1CSCCSC1`, -2.26%.
